The text below walks through data of PMC3678535 (Biochemistry, 2013).

Series [1] addresses T1, iNOS (Mus musculus, UniProt P29477). The experiment in a line: Ferric difference spectral binding assay. Also on record: species or system murine. An outline of the steps: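 Murine iNOS (E. coli-expressed, purified), 5 μM, in 100 mM HEPES pH 7.5 with 10 μM H4B, scanned 380–500 nm against a HEPES/H4B blank. […] Test compound titrated at 0.1–1 mM final, additions kept under 5% volume. Ks from Michaelis-Menten fit of concentration vs absorbance difference (local maximum minus minimum).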

Series [2] concerns the target T2, murine iNOS (Mus musculus, UniProt P29477). The series is described as follows: Inhibition of NO production. Conditions: 10 μM L-arginine, unit printed in cell/text as mM. Type of series: biochemical.
In series [3] the target is T1, iNOS. The experiment in a line: NO production measured with the Griess reagent, longer incubations. Conditions: incubations of 1, 2, 6, 12 and 24 hours. Type of series: biochemical, murine. In short, it runs like this: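 Purified murine iNOS (E. coli-expressed), 100 nM, incubated 1, 2, 6, 12 and 24 h with test compound at various concentrations, 100 μM NADPH and 10 μM H4B in 100 mM HEPES, 10% glycerol, pH 7.5. Lactate dehydrogenase added to oxidize leftover NADPH, then Griess reagents added. Nitrite/nitrate read by absorbance at 540 nm.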
A general note: Nitrite, measured by Griess reagent, commonly stands in for NO production.

The conditions of series [4]: cited from earlier work.
In another series the target is rat nNOS (Rattus norvegicus, UniProt P29476). The experiment in a line: NO production, hemoglobin capture assay. It counts as biochemical. As to conditions: for Km: NO production, 22 °C, pH 7.5.
The target of series [5] is T1, iNOS. The experiment in a line: Substrate uncoupling: NADPH consumption versus NO production. Type of series: biochemical, murine. Conditions: 20 μM arginine, 20 μM NHA, 100 μM NMOA, 100 μM NHMA.
In series [6] the target is T2, murine iNOS. The experiment in a line: NO production, hemoglobin capture assay. It counts as biochemical.
The test system of a further series is NOS. Conditions: cited from earlier work.
Series [7] addresses T1, iNOS. The series is described as follows: One-carbon metabolite of [14C]-NMOA-iNOS reaction. Type of series: biochemical, murine. As to conditions: MeOX/FDH conversion, scintillation counting.
A further series deals with Methanol oxidase (MeOX). Conditions: depending on the O2 concentration; cited from earlier work.
Where [8] appears, read: read-out: Ks (spectral binding constant), imidazole displacement.

Structures are written as SMILES. Where “and” joins values, the source holds several entries; their conditions need not be identical. Identical values can stand only once. Like-named read-outs stand apart in the source and are kept apart here.

rat nNOS, sequence (P29476 whole entry): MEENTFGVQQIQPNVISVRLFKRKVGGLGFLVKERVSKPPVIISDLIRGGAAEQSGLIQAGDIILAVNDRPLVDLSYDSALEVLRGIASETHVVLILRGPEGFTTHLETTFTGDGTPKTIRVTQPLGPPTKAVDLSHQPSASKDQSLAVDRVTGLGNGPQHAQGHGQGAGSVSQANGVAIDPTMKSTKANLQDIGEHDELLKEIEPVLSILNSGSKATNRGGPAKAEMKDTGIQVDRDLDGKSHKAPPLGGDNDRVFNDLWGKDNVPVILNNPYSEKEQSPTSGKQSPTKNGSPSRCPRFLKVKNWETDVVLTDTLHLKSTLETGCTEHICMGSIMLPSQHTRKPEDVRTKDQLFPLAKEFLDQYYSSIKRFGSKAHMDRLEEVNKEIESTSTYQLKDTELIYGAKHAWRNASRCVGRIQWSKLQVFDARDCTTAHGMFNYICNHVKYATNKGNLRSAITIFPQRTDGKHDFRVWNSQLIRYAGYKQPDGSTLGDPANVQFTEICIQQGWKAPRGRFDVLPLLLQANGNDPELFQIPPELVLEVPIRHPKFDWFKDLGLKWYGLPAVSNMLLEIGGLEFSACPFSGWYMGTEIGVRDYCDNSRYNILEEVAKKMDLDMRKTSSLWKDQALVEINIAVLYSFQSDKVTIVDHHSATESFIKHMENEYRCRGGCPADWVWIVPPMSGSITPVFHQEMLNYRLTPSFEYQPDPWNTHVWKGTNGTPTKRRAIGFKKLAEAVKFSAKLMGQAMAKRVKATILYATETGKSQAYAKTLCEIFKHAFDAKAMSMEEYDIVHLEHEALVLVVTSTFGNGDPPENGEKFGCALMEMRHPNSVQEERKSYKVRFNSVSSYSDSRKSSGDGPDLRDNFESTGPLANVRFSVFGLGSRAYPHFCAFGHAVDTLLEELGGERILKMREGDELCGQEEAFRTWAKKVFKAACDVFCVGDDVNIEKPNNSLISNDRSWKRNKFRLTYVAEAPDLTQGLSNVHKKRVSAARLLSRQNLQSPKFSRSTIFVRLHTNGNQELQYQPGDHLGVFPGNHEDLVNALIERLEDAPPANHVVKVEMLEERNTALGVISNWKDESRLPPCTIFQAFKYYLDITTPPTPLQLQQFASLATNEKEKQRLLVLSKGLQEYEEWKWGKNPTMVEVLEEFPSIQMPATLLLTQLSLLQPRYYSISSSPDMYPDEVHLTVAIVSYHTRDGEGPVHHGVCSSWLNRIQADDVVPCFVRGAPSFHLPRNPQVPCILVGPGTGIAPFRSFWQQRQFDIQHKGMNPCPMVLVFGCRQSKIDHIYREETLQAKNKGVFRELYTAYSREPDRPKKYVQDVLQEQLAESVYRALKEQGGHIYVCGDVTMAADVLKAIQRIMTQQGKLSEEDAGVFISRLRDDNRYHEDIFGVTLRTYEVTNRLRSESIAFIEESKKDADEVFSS

Broadly, the Ki is the equilibrium dissociation constant of an inhibitor or competing ligand from its target. In the case of `CN(CCC[C@H](N)C(=O)O)C(=N)NO` [MHA, N^δ-methyl- N^ω-hydroxy-L-arginine], the Kd on iNOS [1] (read-out: Ks (spectral binding constant), unit printed in cell/text as mM) is over 10 mM. At murine iNOS [2], this compound returned a Ki of over 10 mM. For the same compound, the “NO production (Griess reagent)” value at iNOS [3] is on record as “absence of NO production”.
In the case of `CCONC(=N)NCCC[C@H](N)C(=O)O` [NEOA, N^ω-ethoxy-L-arginine], on iNOS [1] (setting [8]), the Kd is 0.12 ± 0.013 mM. Moreover, at iNOS [3], the “NO production (Griess reagent)” value is “absence of NO production”.
Usually pKa stands for the pH at which an ionisable group is half protonated. A word on the kcat: it is the maximal rate divided by the concentration of active sites. Usually Km stands for the substrate concentration at which the rate is half of its maximum. Consider `N=C(NO)NCCC[C@H](N)C(=O)O` [NHA, N^ω-hydroxy-L-arginine, reference compound], for which, at iNOS [1] (setting [8]), the Kd turned out to be 0.029 ± 0.004 mM. For the same compound, the pKa in [4] is reported as 8.5. Further, the catalytic constant (kcat) at rat nNOS is 13 ± 4 min⁻¹; at murine iNOS [6], 16 ± 2 min⁻¹. Also, the Km on rat nNOS stood at 5.7 ± 2.1 µM; on murine iNOS [6] (NO production, 22 °C, pH 7.5), 0.022 ± 0.005 mM. Moreover, the “NADPH:NO (moles of NADPH consumed per mole of NO formed)” value at iNOS [5] worked out at 0.7 ± 0.3.
Take `CN(O)C(=N)NCCC[C@H](N)C(=O)O` [NHMA, N^ω-hydroxy-N^ω-methyl-L-arginine]: the Kd at iNOS [1] (setting [8]) came out at 0.034 ± 0.004 mM. Further, the results for the kcat on rat nNOS and on murine iNOS [6] were 1.0 ± 0.2 min⁻¹ and 0.9 ± 0.5 min⁻¹, respectively. Moreover, the results for the “kcat, times lower compared to NHA” value on rat nNOS and at murine iNOS [6] were about 13 times and “about 18 times”, respectively. Besides, the Km at rat nNOS was found to be 2 ± 0.4 µM; at murine iNOS [6] (NO production, 22 °C, pH 7.5), 0.034 ± 0.006 mM. The “NADPH:NO (moles of NADPH consumed per mole of NO formed)” value at iNOS [5] is 15 and 15.0 ± 2.7.
One may read the kinact as the maximal first-order rate at which the target is inactivated. In the case of `CN=C(N)NCCC[C@H](N)C(=O)O` [NMA, N^ω-Methyl-L-arginine], the kinact in the series on NOS (inactivator of NOS) was 0.07 min⁻¹. Besides, the KI (inactivation) in the series on NOS (read-out: KI (inactivation), inactivator of NOS) is 2700 nM. For the same compound, at NOS (read-out: Ki (competitive inhibitor), competitive inhibitor of NOS), the inhibition constant Ki was 0.2 µM.
As for `CON(C)C(=N)NCCC[C@H](N)C(=O)O` [NMMA, N^ω-methoxy-N^ω-methyl-L-arginine], the Kd on iNOS [1] (setting [8]) is 0.07 ± 0.005 mM. Besides, on iNOS [3], the “NO production (Griess reagent)” value was “absence of NO production”.
On to `CONC(=N)NCCC[C@H](N)C(=O)O` [NMOA, N^ω-methoxy-L-arginine], for which the Kd at iNOS [1] (setting [8]) was 0.122 ± 0.02 mM. Moreover, on rat nNOS, the kcat amounted to 1.8 ± 0.5 min⁻¹; the “kcat, times lower compared to NHA” value is reported as about 7 times; the Km is 11 ± 2 µM. On iNOS [5], the “NADPH:NO (moles of NADPH consumed per mole of NO formed)” value is 8 and 8.0 ± 1.5. On murine iNOS [6], the kcat is 4.7 ± 1.3 min⁻¹ and the “kcat, times lower compared to NHA” value was “about 4 times”. In addition, the Km on murine iNOS [6] (NO production, 22 °C, pH 7.5) was 0.088 ± 0.008 mM.
Consider `[14CH3]ONC(=N)NCCC[C@H](N)C(=O)O` [[^14C]-NMOA, N^ω-[^14C]-methoxy-L-arginine], for which the One-carbon metabolite result on iNOS [7] is given as “methanol”.
`N=C(N)NCCC[C@H](N)C(=O)O` [arginine, L-arginine, reference compound]: on iNOS [5], the “NADPH:NO (moles of NADPH consumed per mole of NO formed)” value is reported as 1.5.
As to `CN(CCC[C@H](N)C(=O)O)C(=N)N` [dMA, N^δ-Methyl-L-arginine], the inhibitory constant (Ki) on NOS (binds weakly to the NOS active site) was 1400 µM.
For the compound `C=O` [formaldehyde], the Michaelis constant (Km) in the series on Methanol oxidase (MeOX) was 2.5 mM.
Turning to `c1c[nH]cn1` [imidazole, reference compound], the Kd at iNOS [1] (setting [8]) lay within 0.12 to 0.15 mM.
Regarding `CO` [methanol], in the series with Methanol oxidase (MeOX), the Km was about 2 mM.
`CC(C)(C)ONC(=N)NCCC[C@H](N)C(=O)O` [tBOA, N^ω-tert-butyloxy-L-arginine] had a Ki at murine iNOS [2] of 7.4 ± 4.5 mM. For the same compound, the kcat at murine iNOS [6] stood at 0.3 ± 0.1 min⁻¹. Also, the Km on murine iNOS [6] (unit printed in cell/text as mM) worked out at 2.7 ± 0.8 mM.
